Experimental data: ChEMBL document CHEMBL4837191, “Prenylated Coumaric Acids from Artemisia scoparia Beneficially Modulate Adipogenesis” (J Nat Prod, 2021)
The source made the active and inactive calls. No cut-off for these calls is given here.

How the values were obtained:
Format in all cases: functional, cell-based
3T3-L1 [1] = assay: Induction of adipogenic differentiation in mouse 3T3-L1 cells assessed as increase in PPARgamma mRNA expression by RT-PCR analysis; conditions: dose 2.5-25 µM
Outline: (§1)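 3T3-L1 preadipocytes induced 2 days post-confluence with half-strength MDI (IBMX, DEX, insulin in high-glucose DMEM + 10% FBS); compound (2.5, 10, 25 µM, DMSO 1,000× stocks) added at induction and at day-3 feeding (DMEM + 10% FBS, 0.43 µM insulin). RNA harvested 4 days post-MDI; reverse-transcription qPCR, normalized to Nono; compared with DMSO controls.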

3T3-L1 [2] = assay: Induction of adipogenic differentiation in mouse 3T3-L1 cells assessed as increase in AdipoQ mRNA expression by RT-PCR analysis; conditions: dose 2.5-25 µM; outline: as §1
3T3-L1 [3] = assay: Induction of adipogenic differentiation in mouse 3T3-L1 cells assessed as increase in FABP4 mRNA expression by RT-PCR analysis; conditions: dose 2.5-25 µM; outline: as §1
3T3-L1 [4] = assay: Inhibition of TNF-alpha induced lipolysis in mouse 3T3-L1 adipocytes assessed as reduction in glycerol release at 2.5 to 25 uM measured after 4 hrs by glycerol reagent based assay; conditions: dose 2.5-25 µM
Outline: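 Mature 3T3-L1 adipocytes (full MDI: 0.5 mM IBMX, 1 µM DEX, 1.72 µM insulin), refed day 6, then compound (2.5, 10, 25 µM) or DMSO for 3 days. Overnight 0.75 nM TNFα (or BSA/PBS vehicle), then 4 h in low-glucose DMEM + 2% BSA with TNFα. Medium glycerol by Free Glycerol Reagent, normalized to BCA lysate protein.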

3T3-L1 [5] = assay: Induction of adipogenic differentiation in mouse 3T3-L1 cells at 2.5 to 25 uM measured after 4 days by Oil Red O staining; conditions: dose 2.5-25 µM, time 4.0 day

## CC(=O)OC/C(C)=C\Cc1cc(/C=C\C(=O)O)cc(C/C=C(/C)CO)c1O
3T3-L1 [1]
  Activity: Active
3T3-L1 [2]
  Activity: Active
3T3-L1 [3]
  Activity: Active
3T3-L1 [4]
  inhibition: Active
3T3-L1 [5]
  Activity: Active

## CC(=O)OC/C(C)=C\Cc1cc(/C=C/C(=O)O)cc(C/C=C(/C)CO)c1O
3T3-L1 [1]
  Activity: Active
3T3-L1 [2]
  Activity: Active
3T3-L1 [3]
  Activity: Active
3T3-L1 [4]
  inhibition: Active
3T3-L1 [5]
  Activity: Active

## CC(C)=CCc1cc(/C=C/C(=O)O)cc(C/C=C(/C)CO)c1O
3T3-L1 [4]
  inhibition: inactive
3T3-L1 [5]
  Activity: Active

## CC(C)=CCc1cc(/C=C/C(=O)O)cc(C/C=C(\C)CO)c1O
3T3-L1 [1]
  Activity: Active
3T3-L1 [2]
  Activity: Active
3T3-L1 [3]
  Activity: Active
3T3-L1 [4]
  inhibition: inactive
3T3-L1 [5]
  Activity: Active
